The record followed here is PubChem BioAssay AID493079 (The Scripps Research Institute Molecular Screening Center, 2011).

Each structure is given as a SMILES string. The source made the active and inactive calls.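 Rule for the calls: active = IC50 of 10 µM or lower for blocking Epstein-Barr viral protein EBNA-1 from binding DNA; inactive = IC50 above 10 µM.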

In the experiment the target is EBNA-1 DNA-binding domain (Epstein-Barr virus). The experiment can be described thus: blockers of EBV EBNA-1 DNA binding, IC50 – biochemical, fluorescence polarization, dose response, assay provider data, late-stage follow-up (AID 493079). Conditions: recombinant EBNA1 DBD, Cy5-DNA fluorescence polarization. The essentials:
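assay system = EBNA-1 DBD (aa 448-610), E. coli-expressed | probe or stimulus = Cy5 hairpin DNA probe, 36 bp | dosing = dose-response series of powder compound samples | technique = Cy5 fluorescence polarization | measure = IC50 from lowered polarization, reflecting more unbound DNA probe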
A general note: Fluorescence polarisation rises when a labelled molecule tumbles more slowly, as on binding a larger partner.
For orientation: IC50 means the concentration at which inhibition is half-maximal. As to `Cc1ccc(-n2nnnc2SCC(=O)c2cc(C)n(CC3CCCO3)c2C)cc1` (stereo not given), the IC50 is 5.47 µM.
Then `Cc1ccc(C(=O)Nc2nc3ccc(S(C)(=O)=O)cc3s2)cc1`, with > 148 µM (inactive); and `Cc1cccc(-n2nnnc2SCC(=O)c2cc(C)n(CC3CCCO3)c2C)c1` (stereo not given), with > 148 µM (inactive).
With `Cc1cc(C(=O)CSc2nnnn2-c2ccccc2)c(C)n1Cc1cccs1`, the IC50 is > 148 µM (inactive).
Regarding `CCn1c(C)cc(C(=O)CSc2nnnn2-c2ccccc2)c1C`, the IC50 was > 148 µM (inactive).
In the case of `COc1ccc(-n2nnnc2SCC(=O)c2cc(C)n(CC3CCCO3)c2C)cc1` (stereo not given), the IC50 entry was “inactive”.
Then `CS(=O)(=O)c1ccc2nc(NC(=O)c3cccc(F)c3)sc2c1`, with > 148 µM (inactive).
As to `CS(=O)(=O)c1ccc2nc(NC(=O)c3cccc(Cl)c3)sc2c1`, the IC50 is > 148 µM (inactive).
As for `Cc1ccc(C(=O)Nc2nc3cc(F)ccc3s2)cc1C`, the IC50 was > 148 µM (inactive).
Then `Cc1cc(C(=O)CSc2nnnn2-c2cccc(F)c2)c(C)n1CC1CCCO1` (stereo not given), with > 148 µM (inactive).
Next, `Cc1ccccc1C(=O)Nc1nc2ccc(S(C)(=O)=O)cc2s1`: > 148 µM (inactive); `COCCn1c(C)cc(C(=O)CSc2nnnn2-c2ccccc2)c1C`: > 148 µM (inactive).
Then `Cc1ccccc1-n1nnnc1SCC(=O)c1cc(C)n(CC2CCCO2)c1C` (stereo not given), with > 148 µM (inactive); and `Cc1ccc(C(=O)Nc2nc3cc(Br)ccc3s2)cc1C`, with > 148 µM (inactive); and `COc1cccc2sc(NC(=O)c3ccc(C)c(C)c3)nc12`, with > 148 µM (inactive).
Regarding `COc1ccc(C(=O)Nc2nc3ccc(S(C)(=O)=O)cc3s2)cc1`, the IC50 result was “inactive”.
Then `Cc1cc(C(=O)CSc2nnnn2C2CC2)c(C)n1CC1CCCO1` (stereo not given), with “inactive”; and `Cc1cc(C(=O)CSc2nnnn2-c2ccccc2)c(C)n1C`, with “inactive”; and `COc1ccc2sc(NC(=O)c3ccc(C)c(C)c3)nc2c1`, with > 148 µM (inactive).
For `COc1ccccc1C(=O)Nc1nc2ccc(S(C)(=O)=O)cc2s1`, the IC50 was > 148 µM (inactive).
Then `COc1ccc2nc(NC(=O)c3ccc(C)c(C)c3)sc2c1`, with > 148 µM (inactive); and `Cc1ccc(C(=O)Nc2nc3ccc(Br)cc3s2)cc1C`, with > 148 µM (inactive); and `Cc1cccc(C(=O)Nc2nc3ccc(S(C)(=O)=O)cc3s2)c1`, with “inactive”.
In the case of `O=C(CSc1nnnn1-c1ccccc1)c1ccn(CC2CCCO2)c1` (stereo not given), the IC50 was > 148 µM (inactive).
As for `COc1cccc(C(=O)Nc2nc3ccc(S(C)(=O)=O)cc3s2)c1`, the IC50 result was “inactive”.
`CS(=O)(=O)c1ccc2nc(NC(=O)c3ccccc3F)sc2c1`: the IC50 is > 148 µM (inactive).
Next, `Cc1cc(C(=O)CSc2nnnn2-c2ccc(Cl)cc2)c(C)n1CC1CCCO1` (stereo not given): > 148 µM (inactive); `CS(=O)(=O)c1ccc2nc(NC(=O)c3ccccc3Cl)sc2c1`: > 148 µM (inactive); `Cc1cc(C(=O)CSc2nnnn2C)c(C)n1CC1CCCO1` (stereo not given): > 148 µM (inactive).
Next, `CS(=O)(=O)c1ccc2nc(NC(=O)c3ccc(Cl)cc3)sc2c1`: “inactive”.
